For data set [1], the target named is T1, human TGR5 (Homo sapiens, UniProt Q8TDU6).
T1 sequence (Q8TDU6 1-330): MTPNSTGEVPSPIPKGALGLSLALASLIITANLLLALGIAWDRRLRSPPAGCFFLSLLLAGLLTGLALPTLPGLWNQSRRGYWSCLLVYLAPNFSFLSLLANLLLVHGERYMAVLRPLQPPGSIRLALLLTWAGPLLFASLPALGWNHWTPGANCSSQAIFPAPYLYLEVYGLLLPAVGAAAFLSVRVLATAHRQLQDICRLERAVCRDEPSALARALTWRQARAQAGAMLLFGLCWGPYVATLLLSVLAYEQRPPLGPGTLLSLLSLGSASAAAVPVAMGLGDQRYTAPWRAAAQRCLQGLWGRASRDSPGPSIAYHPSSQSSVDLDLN
Put plainly: cell-based.

Data set [2] relates to C. difficile. The conditions noted are these: cited from earlier work.
In another data set the target is T2, human FXRα2 (Homo sapiens, UniProt Q96RI1).
T2 sequence (Q96RI1 1-472 isoform Q96RI1-2): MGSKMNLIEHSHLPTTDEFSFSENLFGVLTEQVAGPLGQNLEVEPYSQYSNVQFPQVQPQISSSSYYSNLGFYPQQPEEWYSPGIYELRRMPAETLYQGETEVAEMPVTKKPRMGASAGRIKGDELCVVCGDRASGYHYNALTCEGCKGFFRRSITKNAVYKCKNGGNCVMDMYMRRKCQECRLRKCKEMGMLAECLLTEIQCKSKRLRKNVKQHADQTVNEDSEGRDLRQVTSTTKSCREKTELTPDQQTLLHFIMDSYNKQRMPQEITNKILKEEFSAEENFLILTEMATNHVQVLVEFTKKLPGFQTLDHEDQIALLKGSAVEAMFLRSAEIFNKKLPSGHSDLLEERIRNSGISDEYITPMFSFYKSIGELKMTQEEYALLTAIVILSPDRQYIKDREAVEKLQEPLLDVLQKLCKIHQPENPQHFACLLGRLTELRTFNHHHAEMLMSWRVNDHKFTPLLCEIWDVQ
T2 sequence (P19793 1-462 partner): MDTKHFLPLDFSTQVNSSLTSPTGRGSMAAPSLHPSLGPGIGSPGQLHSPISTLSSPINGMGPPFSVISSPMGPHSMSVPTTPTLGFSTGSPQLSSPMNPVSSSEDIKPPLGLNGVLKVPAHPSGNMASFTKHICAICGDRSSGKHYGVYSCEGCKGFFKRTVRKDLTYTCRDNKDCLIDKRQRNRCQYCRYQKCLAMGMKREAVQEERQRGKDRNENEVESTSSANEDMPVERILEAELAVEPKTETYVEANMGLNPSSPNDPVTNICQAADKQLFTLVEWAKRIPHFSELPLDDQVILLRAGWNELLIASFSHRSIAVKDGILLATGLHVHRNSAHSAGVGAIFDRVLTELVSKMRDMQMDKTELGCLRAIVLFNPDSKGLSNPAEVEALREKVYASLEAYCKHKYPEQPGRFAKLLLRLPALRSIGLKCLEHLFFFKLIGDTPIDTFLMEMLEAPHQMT
The data set can be described thus: FXR luciferase reporter assay in 293T cells transfected with FXRα2. The conditions noted are these: for EC50: read-out: EC50 for FXR (cell-based reporter assay, composite EC50), second column entry, 293T cells expressing FXRα2, RXRα, ASBT, repeated thrice for L-TyrCDCA only. It is filed as cell-based. In outline: (§1)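 293T cells (70–80% confluent) were co-transfected by lipofection with FXRα2 or FXRα4 (10 ng), RXRα (2 ng), an Shp-element firefly reporter (5 ng), Renilla pRL-TK (2 ng), ASBT or NTCP (0 or 1 ng) and GFP filler to 100 ng. After 24 h, cells received 0.1% DMSO, a 10 µM positive control, or test compounds in serum-free medium for 24 h. Firefly:Renilla ratios were set relative to DMSO; quadruplicates, 3 independent runs.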
(A reporter such as luciferase makes a cellular process visible.)

In a further data set the target is T3, human FXRα4 (Homo sapiens, UniProt Q96RI1).
T3 sequence (Q96RI1 1-482 isoform Q96RI1-4): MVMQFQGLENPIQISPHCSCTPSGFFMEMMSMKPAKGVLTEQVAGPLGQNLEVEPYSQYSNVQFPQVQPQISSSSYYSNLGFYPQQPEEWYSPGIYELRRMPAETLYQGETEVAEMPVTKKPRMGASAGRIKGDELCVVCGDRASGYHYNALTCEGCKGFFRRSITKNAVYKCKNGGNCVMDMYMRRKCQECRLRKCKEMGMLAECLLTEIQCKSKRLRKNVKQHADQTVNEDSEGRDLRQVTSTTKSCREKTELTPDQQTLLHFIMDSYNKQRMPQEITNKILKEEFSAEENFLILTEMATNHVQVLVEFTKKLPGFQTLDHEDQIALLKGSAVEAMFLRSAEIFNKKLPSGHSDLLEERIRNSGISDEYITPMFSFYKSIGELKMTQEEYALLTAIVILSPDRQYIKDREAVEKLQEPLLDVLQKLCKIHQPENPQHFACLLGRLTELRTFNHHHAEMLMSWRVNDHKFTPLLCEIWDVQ
T3 sequence (P19793 1-462 partner): T2 sequence (P19793 1-462 partner)
The data set can be described thus: FXR luciferase reporter assay in 293T cells transfected with FXRα4. The note with it: 10 µM, cells overexpressing FXRα4, independent of bile salt importer. Type of data set: cell-based. In short, it runs like this: as §1

Another data set has as its system microbial composition. The conditions noted are these: initial tests; cited from earlier work.
Data set [3] deals with C. difficile. The note with it: cited from earlier work. The source holds these as a separate data set.
The subject of a further data set is RAW264.7 cells. Put plainly: LPS-induced cytokine release. The conditions noted are these: then 3 ng/mL LPS 23 h; for effect on LPS-enhanced medium levels of TNFα and IL-6: 100 µM pretreatment 1 h. It is filed as cell-based, murine. In short, it runs like this:
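RAW264.7 cells at 70–80% confluency were pretreated 1 h in serum-free medium with 0.1% DMSO, a 50 µM positive control, or test compounds. LPS (E. coli O128:B12, 3 ng/mL) was then added for 23 h. Cleared supernatants (300 g, 10 min) were assayed for IL-6 and TNFα by ELISA, normalized to cellular protein. Quadruplicates; three repeats.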

Data set [4] deals with T1, human TGR5. It is filed as cell-based. The note with it: 10 µM positive control, 293T cells -/+ TGR5 overexpression.
For data set [5] the following is noted: mice, considerable dose; cited from earlier work.

These results are taken from paper PMC10962891 (Hepatology Communications, 2024).

Entries after “also recorded” stand apart in the source; their conditions may differ.

Consider `C[C@H](CCC(=O)NCCS(=O)(=O)O)[C@H]1CC[C@H]2[C@@H]3[C@H](O)C[C@@H]4C[C@H](O)CC[C@]4(C)[C@H]3C[C@H](O)[C@]12C` [TCA, Taurocholic acid], for which it took 277 ± 16.6 µM to reach a half-maximal effect on human TGR5 [1] (EC50).

`C[C@H](CCC(=O)NCC(=O)O)[C@H]1CC[C@H]2[C@@H]3[C@H](O)C[C@@H]4C[C@H](O)CC[C@]4(C)[C@H]3C[C@H](O)[C@]12C` [GCA, glycocholic acid]: the response on human TGR5 [1] was half-maximal at 342 ± 26.7 µM (EC50).

For `C[C@H](CCC(=O)N[C@@H](Cc1ccccc1)C(=O)O)[C@H]1CC[C@H]2[C@@H]3[C@@H](O)[C@@H](O)[C@@H]4C[C@H](O)CC[C@]4(C)[C@H]3CC[C@]12C` [Pheβ muricholic acid], the “spore germination of C. difficile” value with C. difficile [2] is “inhibit”.

For the compound `CC(CCC(=O)NCC(=O)O)C1CCC2C3C(O)CC4CC(O)CCC4(C)C3CCC12C` (centres unmarked) [GCDCA, glycochenodeoxycholic acid], on human TGR5 [1], the EC50 (in general, the concentration that produces a half-maximal response) is 29.4 ± 0.9 µM.

For `C[C@H](CCC(=O)N[C@@H](Cc1ccc(O)cc1)C(=O)O)[C@H]1CC[C@H]2[C@@H]3[C@H](O)C[C@@H]4C[C@H](O)CC[C@]4(C)[C@H]3C[C@H](O)[C@]12C` [L-TyrCA, L-Tyrosocholic acid], the EC50 at human FXRα2 worked out at 46.3 µM. Further, the “affinity for FXRα2 relative to D/L-TyrCDCA (fold lower)” value at human FXRα2 (reporter cells expressing uptake transporter) turned out to be 6 fold.

For `CC[C@H]1[C@@H](O)[C@@H]2[C@H](CC[C@]3(C)[C@@H]([C@H](C)CCC(=O)O)CC[C@@H]23)[C@@]2(C)CC[C@@H](O)C[C@@H]12` [OCA, obeticholic acid, reference compound], at human FXRα2 (10 µM, FXRα2/RXRα, no transporter), the “FXR reporter activation in mock-transfected cells (-OSTαβ)” value was “able to activate FXR”. Moreover, the FXR reporter activation entry at human FXRα2 (10 µM, cells overexpressing FXRα2, independent of bile salt importer) is “strongly activated”; at human FXRα4, “strongly activated”.

Turning to `C[C@H](CCC(=O)N[C@@H](Cc1ccc(O)cc1)C(=O)O)[C@H]1CC[C@H]2[C@@H]3[C@H](O)C[C@@H]4C[C@H](O)CC[C@]4(C)[C@H]3CC[C@]12C` [L-TyrCDCA, L-Tyrosochenodeoxycholic acid], the EC50 at human FXRα2 came to 7.8 µM.

On to `C[C@H](CCC(=O)N[C@@H](Cc1ccccc1)C(=O)O)[C@H]1CC[C@H]2[C@@H]3[C@H](O)C[C@@H]4C[C@H](O)CC[C@]4(C)[C@H]3C[C@H](O)[C@]12C` [PheCA, phenylalanocholic acid], for which the “spore germination of C. difficile” value in the data set with C. difficile [2] is on record as “inhibit”. The “effect on microbial composition in vitro” value in the data set with microbial composition is “did not affect”. In the data set with C. difficile [3], the “growth of C. difficile” value is on record as “not inhibited”. Further, the “effect on LPS-enhanced medium levels of TNFα and IL-6” value in the data set with RAW264.7 cells was “counteracted”.

In the case of `C[C@H](CCC(=O)N[C@H](Cc1ccc(O)cc1)C(=O)O)[C@H]1CC[C@H]2[C@@H]3[C@H](O)C[C@@H]4C[C@H](O)CC[C@]4(C)[C@H]3C[C@H](O)[C@]12C` [D-TyrCA, D-Tyrosocholic acid], the EC50 at human FXRα2 is 9.9 µM.

For `C[C@H](CCC(=O)NCCS(=O)(=O)O)[C@H]1CC[C@H]2[C@@H]3CC[C@@H]4C[C@H](O)CC[C@]4(C)[C@H]3CC[C@]12C` [TLCA, taurolithocholic acid, reference compound], in the data set with RAW264.7 cells (50 µM pretreatment 1 h), the “change of LPS-induced IL-6 level” value is on record as -4.6 fold and the “change of LPS-induced TNFα level” value was -3.6 fold.

`C=C[C@@]1(C)CC(=O)[C@]2(O)[C@@]3(C)[C@@H](O)CCC(C)(C)[C@@H]3[C@H](O)[C@H](OC(C)=O)[C@@]2(C)O1` [forskolin, Forskolin A]: at human TGR5 [4], the “activation of cAMP-driven reporter” value is recorded as “activated the reporter independent of TGR5 overexpression”.

On to `C[C@H](CCC(=O)N[C@@H](Cc1ccc(O)cc1)C(=O)O)[C@H]1CC[C@H]2[C@@H]3[C@H](O)C[C@@H]4C[C@H](O)CC[C@]4(C)[C@H]3C[C@H](O)[C@]12C` [TyrCA, tyrosocholic acid], for which the “spore germination of C. difficile” value in the data set with C. difficile [2] is “inhibit”. Also, the “detection in portal blood or bile after repeated oral gavage” value in data set [5] is reported as “failure to detect; also recorded: did not lead to detection”. Besides, the “effect on microbial composition in vitro” value in the data set with microbial composition is reported as “did not affect”. Also, the “growth of C. difficile” value in the data set on C. difficile [3] was “not inhibited”.

For `C[C@H](CCC(=O)N[C@@H](Cc1ccccc1)C(=O)O)[C@H]1CC[C@H]2[C@@H]3[C@H](O)C[C@@H]4C[C@H](O)CC[C@]4(C)[C@H]3CC[C@]12C` [PheCDCA, phenylalanochenodeoxycholic acid], in the data set with RAW264.7 cells, the “effect on LPS-enhanced medium levels of TNFα and IL-6” value is “counteracted”.

Take `C[C@H](CCC(=O)N[C@H](Cc1ccc(O)cc1)C(=O)O)[C@H]1CC[C@H]2[C@@H]3[C@H](O)C[C@@H]4C[C@H](O)CC[C@]4(C)[C@H]3CC[C@]12C` [D-TyrCDCA, D-Tyrosochenodeoxycholic acid]: at human FXRα2, the EC50 came to 6.8 µM.

Regarding `CC(C)C[C@H](NC(=O)CC[C@@H](C)[C@H]1CC[C@H]2[C@@H]3[C@H](O)C[C@@H]4C[C@H](O)CC[C@]4(C)[C@H]3C[C@H](O)[C@]12C)C(=O)O` [LeuCA, leucocholic acid], the “detection in portal blood or bile after repeated oral gavage” value in data set [5] is “failure to detect; also recorded: did not lead to detection”. Also, the “effect on microbial composition in vitro” value in the data set with microbial composition is “did not affect”.
